From ChEMBL document CHEMBL1157852, “Modulation of doxorubicin activity in cancer cells by conjugation with fatty acyl and terpenyl hydrazones” (Eur J Med Chem, 2010)
Calls of active or inactive are those of the source. The rule behind the calls is not given here.

Key:
[1] = Cytotoxicity against human vinblastine-resistant KBV1 cells after 72 hrs by MTT assay; assay type: functional, cell-based; details: KB-V1, 72 h
How it was run: (§1)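 MTT assay. Cells seeded and cultured 24 h, then exposed to compound for 24, 48 or 72 h. MTT added to a final 0.05% (HL-60, 518A2) or 0.1% (KB-V1, MCF-7) for 2 h. Formazan dissolved in 10% SDS/DMSO with 0.6% acetic acid; absorbance read at 570 nm against 630 nm background. Viability taken relative to untreated controls (100%). IC50 from concentration-response curves, mean ± SD of four independent experiments.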

HL-60 [2] = assay: Cytotoxicity against human HL60 cells assessed as increase in ROS production at 5 uM after 72 hrs by NBT reduction assay relative to control; assay type: functional
How it was run: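 NBT assay. HL-60 cells (0.5×10⁶/mL) or trypsinised 518A2 cells (5×10⁴/mL) pre-incubated 24 h at 37 °C, then given compound at a final 5 µM for 24 or 72 h. Medium removed; cells incubated with 0.1% NBT for 1 h (HL-60) or 4 h (518A2). Diformazan dissolved in 2 M KOH/DMSO; A630 read against 405 nm. Given as % of untreated controls; double quadruplicates.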

[3] = Cytotoxicity against human vinblastine-resistant KBV1 cells after 24 hrs by MTT assay; assay type: functional, cell-based; details: KB-V1, 24 h; how it was run: as §1
HL-60 [4] = assay: Induction of apoptosis in human HL60 cells assessed as increase of caspase 9 activity at 5 uM after 8 hrs by luminometric assay; assay type: functional, cell-based
How it was run: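 HL-60 leukaemia cells were treated with test compound and sampled at intervals from 1 to 24 h. Protein was measured by Bradford. Caspase-9 (Caspase-Glo 8 for line 1) was read from a luminogenic peptide substrate as relative luminescence.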

MCF7 [5] = assay: Ratio of compound IC50 to doxorubicin IC50 for human doxorubicin-resistant MCF7 cells; assay type: functional
[6] = Cytotoxicity against human vinblastine-resistant KBV1 cells after 48 hrs by MTT assay; assay type: functional, cell-based; details: KB-V1, 48 h; how it was run: as §1
518A2 = assay: Induction of apoptosis in human 518A2 cells assessed as appearance of intact mitochondria in cytosol at 5 uM after 6 hrs using JC1 dye relative to control; assay type: functional
How it was run: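 Mitochondrial membrane potential measured with JC-1. Cells exposed to 5 µM compound for 6 or 18 h, pelleted at 400 g, stained with 0.2× JC-1 at 37 °C for 15 min (HL-60) or 35 min (518A2), washed and resuspended in PBS. Red fluorescence (ex 585/em 590 nm) and green (ex 510/em 527 nm) read; red/green ratio relative to untreated controls (100%). Mean ± SD, four independent experiments.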

[7] = Cytotoxicity against human 518A2 cells after 48 hrs by MTT assay; assay type: functional, cell-based; details: 518A2, 48 h; how it was run: as §1
MCF7 [8] = assay: Cytotoxicity against human doxorubicin-resistant MCF7 cells by MTT assay; assay type: functional
MCF7 [9] = assay: Cytotoxicity against human topotecan-resistant MCF7 cells after 72 hrs by MTT assay; assay type: functional, cell-based; details: MCF7, 72 h; how it was run: as §1
HL-60 [10] = assay: Induction of apoptosis in human HL60 cells assessed as DNA ladder formation at 5 uM after 24 hrs by agarose gel electrophoresis; assay type: functional, cell-based
How it was run: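 HL-60 cells incubated with 5 µM compound for 24 h, then examined for DNA ladder patterns.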

HL-60 [11] = assay: Induction of apoptosis in human HL60 cells assessed as increase of caspase 3 activity at 5 uM after 12 hrs by luminometric assay; assay type: functional, cell-based
How it was run: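 HL-60 and 518A2 cells treated with 5 µM compound and sampled at intervals from 1 to 24 h. Lysed in 50 mM Tris-HCl pH 7.4, 150 mM NaCl, 1% Triton X-100 with protease inhibitors for 15 min at 4 °C, spun at 800 g. Protein measured by Bradford. Caspase-3/7, -8 and -9 activities read with luminogenic peptide substrates; reported as relative luminescence.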

COc1cccc2c1C(=O)c1c(O)c3c(c(O)c1C2=O)C[C@@](O)(/C(CO)=N/NC(=O)CCCCCCCCCCC(=O)O[C@@H]1C[C@H](C)CC[C@H]1C(C)C)C[C@@H]3O[C@H]1C[C@H](N)[C@H](O)[C@H](C)O1.Cl
IC50 [1]: 8.8 µM | Activity (HL-60 [2]): 5.9% | IC50 [3]: 30.5 µM | Activity (HL-60 [4]): Active | Ratio IC50 (MCF7 [5]): 1.6 | IC50 [6]: 17.1 µM | Activity (518A2): 108% | IC50 [7]: 160 nM | Activity (MCF7 [8]): 55 nM | IC50 (MCF7 [9]): 2600 nM | Activity (HL-60 [10]): Active | Activity (HL-60 [11]): Active
